The results in this text go back to ChEMBL document CHEMBL3352730, “Synthesis and effects on cell viability of flavonols and 3-methyl ether derivatives on human leukemia cells” (Eur J Med Chem, 2014).

The structures appear in SMILES notation.

Test system in one assay: not listed separately
Nature of the assay: Cytotoxicity against human HL60 cells after 72 hrs by MTT assay. The note with it: HL-60, 72 h. Type of assay: functional, cell-based. The method, boiled down:
(§1)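 MTT colorimetric assay with 72 h continuous exposure. IC50 was fitted per experiment by non-linear regression. Values are means with SE from at least three independent experiments, each run in triplicate.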
Compound `COc1ccc2c(=O)c(OC)c(-c3ccc(OC)c(C)c3OC)oc2c1` had a half-maximal inhibitory concentration (IC50) of 27 µM.
For the compound `COc1ccc(-c2oc3cc(OC)ccc3c(=O)c2OC)cc1`, the IC50 is 122 µM.
In turn, `COc1ccc(-c2oc3cc(OC)ccc3c(=O)c2O)cc1` gave an IC50 of 148 µM.
In turn, `O=c1c(O)c(-c2ccccc2Cl)oc2ccccc12` registered an IC50 of 10.7 µM.
`COc1ccc2c(=O)c(OC)c(-c3cc(OC)c(OC)c(OC)c3)oc2c1` registered an IC50 of 21 µM.
In turn, `O=c1c(O)c(-c2ccc(O)c(O)c2)oc2cc(O)cc(O)c12` [QUERCETIN] yielded an IC50 of 47 µM.
`COc1ccc(-c2oc3ccccc3c(=O)c2OC)c(OC)c1C` returned a concentration for half-maximal inhibition (IC50) of 96 µM.
The same measure, in the same setting: next, `COc1ccc(-c2oc3ccccc3c(=O)c2O)c(OC)c1`: 53 µM; `COc1c(-c2cccc3ccccc23)oc2ccccc2c1=O`: 16 µM.
In the case of `COc1c(-c2ccc(Br)cc2)oc2ccccc2c1=O`, the IC50 came out at 21 µM.
The compound `COc1cc(O)c2c(=O)c(OC)c(-c3ccc(OC)c(OC)c3)oc2c1` [RETUSIN] returned a 50% inhibitory concentration (IC50) of 28 µM.
Still for that read-out and setting: next, `COc1cc([C@@H]2c3cc4c(cc3[C@@H](O[C@@H]3O[C@@H]5CO[C@@H](C)O[C@H]5[C@H](O)[C@H]3O)[C@H]3COC(=O)[C@H]23)OCO4)cc(OC)c1O` [ETOPOSIDE]: 0.6 µM.
Consider `COc1cc(-c2oc3ccccc3c(=O)c2O)cc(OC)c1OC`, for which the IC50 was 138 µM.
Take `COc1ccc(-c2oc3ccccc3c(=O)c2OC)c(OC)c1`: 34 µM corresponded to half-maximal inhibition (IC50).
The same measure, in the same setting: as for `COc1ccccc1-c1oc2ccccc2c(=O)c1OC`, the figure is 98 µM.
Take `COc1ccccc1-c1oc2ccccc2c(=O)c1O`: the half-maximal inhibitory concentration (IC50) was 30 µM.
In the case of `COc1ccc(-c2oc3ccccc3c(=O)c2O)c(OC)c1C`, it took 32 µM to reach half-maximal inhibition (IC50).
On the same count and under the same terms, next, `COc1c(-c2ccc(Cl)cc2)oc2ccccc2c1=O`: 26 µM; `O=c1c(O)c(-c2ccc(Cl)cc2)oc2ccccc12`: 102 µM.
`COc1ccc(-c2oc3ccccc3c(=O)c2OC)cc1` returned an IC50 of 39 µM.
Compound `COc1ccc2c(=O)c(O)c(-c3cc(OC)c(OC)c(OC)c3)oc2c1` registered a half-maximal inhibitory concentration (IC50) of 34 µM.

Test system in another assay: not listed separately
Nature of the assay: Cytotoxicity against human HL60/MX1 cells after 72 hrs by MTT assay. Type of assay: functional, cell-based. The note with it: HL60/MX1, 72 h. A digest of the protocol: as §1
Take `O=c1c(O)c(-c2ccccc2Cl)oc2ccccc12`: the IC50 is > 30 µM.

The next assay has as its system Raji. Nature of the assay: Cytotoxicity against human Raji cells after 72 hrs by MTT assay. Type of assay: functional, cell-based.
Settings: not given
The method, boiled down: as §1
Consider `O=c1c(O)c(-c2ccccc2Cl)oc2ccccc12`, for which the IC50 is > 30 µM.

The test system of a further assay is HL-60. Nature of the assay: Induction of apoptosis in human HL60 cells at 30 uM after 24 hrs by propidium iodide staining based flow cytometry (reference value: 3.8 +/- 0.6%). Type of assay: functional.
Settings: not given
`O=c1c(O)c(-c2ccccc2Cl)oc2ccccc12`: the Activity amounted to 14.9%.
